Reference: ChEMBL document CHEMBL5712076, “A TGFβ-PRMT5-MEP50 axis regulates cancer cell invasion through histone H3 and H4 arginine methylation coupled transcriptional activation and repression” (Oncogene, 2017)
Active and inactive are the calls of the source. The rule behind the calls is not given here.

How the values were obtained:
[1] = biological target: Protein arginine N-methyltransferase 5 (Homo sapiens) (UniProt O14744); assay: Inhibition of PRMT5 in TGFbeta1-stimulated human A549 cells assessed as decrease in H3R2me1 protein expression at 500 nM for 4 days by immunoblot analysis; type: cell-based; conditions: time 4.0 day
In short: (§1)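 Immunoblots of A549 or HS578T cells given or not given 10 nM TGFβ1 for 2 days and 500 nM inhibitor for 4 days. Probes were histone methylarginine marks and EMT-related proteins.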

[2] = system: A549; assay: Cytotoxicity against human A549 cells assessed as decrease in cell viability at 500 nM for 4 days by microscopic analysis; type: functional, cell-based; conditions: time 4.0 day
[3] = biological target: Protein arginine N-methyltransferase 5 (Homo sapiens) (UniProt O14744); assay: Inhibition of PRMT5 in human IMR-90 cells assessed as effect on histone […] methylation for 4 days by immunoblot analysis; type: cell-based; conditions: time 4.0 day
[4] = system: IMR-90; assay: Cytotoxicity against human IMR-90 cells assessed as effect on cell viability at 500 nM for 4 days by microscopic analysis; type: toxicity, cell-based; conditions: imr-90, 96 h, 0.5 µM, time 4 day
[5] = biological target: Protein arginine N-methyltransferase 5 (Homo sapiens) (UniProt O14744); assay: Inhibition of PRMT5 in human IMR-90 cells assessed as effect on SmD3 methylation for 4 days by immunoblot analysis; type: cell-based; conditions: time 4.0 day
[6] = biological target: Protein arginine N-methyltransferase 5 (Homo sapiens) (UniProt O14744); assay: Inhibition of PRMT5 in TGFbeta1-stimulated human HS578T cells assessed as decrease in H4R3me2s protein expression at 500 nM for 4 days by immunoblot analysis; type: cell-based; conditions: Hs-578T, time 4.0 day; in short: as §1
[7] = system: A549; assay: Anticancer activity against human A549 cells assessed as decrease in TGFbeta1-induced cell invasion at 500 nM for 4 days by crystal violet staining based matrigel assay; type: functional; conditions: time 4.0 day
In short: (§2)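 Matrigel invasion through 8 μm pores in A549, SK-MES-1 or HS578T cells, with or without 500 nM inhibitor for 4 days and with or without 10 nM TGFβ1 for 2 days. Invaded cells on the membrane underside were stained with crystal violet, imaged by phase-contrast at 20X and counted. Mean ± S.E.M. of three independent experiments; one-way ANOVA.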

[8] = system: A549; assay: Anticancer activity in human A549 cells assessed as TGFbeta1-induced cell morphology change for 4 days by microscopic analysis; type: functional, cell-based; conditions: dose 500.0 nM, time 4.0 day
In short: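 A549 cells were given or not given 500 nM for 4 days and 10 nM TGFβ1 for 2 days. Cell morphology was imaged by microscopy, with inserts at higher magnification.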

[9] = biological target: Protein arginine N-methyltransferase 5 (Homo sapiens) (UniProt O14744); assay: Inhibition of PRMT5 in TGFbeta1-stimulated human A549 cells assessed as decrease in decrease in E-cadherin protein expression at 500 nM for 4 days by immunoblot analysis; type: cell-based; conditions: time 4.0 day; in short: as §1
[10] = system: NCI-H1339; assay: Anticancer activity against human NCI-H1339 cells assessed as decrease in TGFbeta1-induced cell invasion at 500 nM for 4 days by crystal violet staining based matrigel assay; type: functional; conditions: time 4.0 day
[11] = biological target: Protein arginine N-methyltransferase 5 (Homo sapiens) (UniProt O14744); assay: Inhibition of PRMT5 in human A549 cells assessed as decrease in SmD3 methylation at 0.01 to 5 uM for 4 days by immunoblot analysis; type: cell-based; conditions: dose 0.01-5 µM, time 4.0 day
In short: (§3)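 A549 cells were exposed to 0, 10 nM, 100 nM, 500 nM, 1 μM or 5 μM for 4 days. Lysates were blotted for SYM10 (methylated SmD3) and GAPDH. Extracted histones were blotted for H4R3me2s and H3, with DB71 staining of the histones.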

[12] = system: NCI-H460; assay: Anticancer activity against human NCI-H460 cells assessed as decrease in TGFbeta1-induced cell invasion at 500 nM for 4 days by crystal violet staining based matrigel assay; type: functional; conditions: time 4.0 day
[13] = biological target: Protein arginine N-methyltransferase 5 (Homo sapiens) (UniProt O14744); assay: Inhibition of PRMT5 in TGFbeta1-stimulated human HS578T cells assessed as decrease in H3R2me2s protein expression at 500 nM for 4 days by immunoblot analysis; type: cell-based; conditions: Hs-578T, time 4.0 day; in short: as §1
[14] = biological target: Protein arginine N-methyltransferase 5 (Homo sapiens) (UniProt O14744); assay: Inhibition of PRMT5 in TGFbeta1-stimulated human HS578T cells assessed as decrease in H3R2me1 protein expression at 500 nM for 4 days by immunoblot analysis; type: cell-based; conditions: Hs-578T, time 4.0 day; in short: as §1
[15] = biological target: Protein arginine N-methyltransferase 5 (Homo sapiens) (UniProt O14744); assay: Inhibition of PRMT5 in TGFbeta1-stimulated human A549 cells assessed as decrease in H3R2me2s protein expression at 500 nM for 4 days by immunoblot analysis; type: cell-based; conditions: time 4.0 day; in short: as §1
[16] = biological target: Protein arginine N-methyltransferase 5 (Homo sapiens) (UniProt O14744); assay: Inhibition of PRMT5 in TGFbeta1-stimulated human A549 cells assessed as decrease in H4R3me2s protein expression at 500 nM for 4 days by immunoblot analysis; type: cell-based; conditions: time 4.0 day; in short: as §1
[17] = biological target: Protein arginine N-methyltransferase 5 (Homo sapiens) (UniProt O14744); assay: Inhibition of PRMT5 in TGFbeta1-stimulated human A549 cells assessed as increase in snail protein expression at 500 nM for 4 days by immunoblot analysis; type: cell-based; conditions: time 4.0 day; in short: as §1
[18] = system: A549; assay: Anticancer activity against human A549 cells assessed as decrease in cell migration at 500 nM for 4 days by crystal violet staining based matrigel assay; type: functional; conditions: time 4.0 day
[19] = system: Hs-578T; assay: Anticancer activity against human Hs-578T cells assessed as decrease in TGFbeta1-induced cell invasion at 500 nM for 4 days by crystal violet staining based matrigel assay; type: functional; conditions: time 4.0 day; in short: as §2
[20] = system: SK-MES-1; assay: Anticancer activity against human SK-MES-1 cells assessed as decrease in TGFbeta1-induced cell invasion at 500 nM for 4 days by crystal violet staining based matrigel assay; type: functional; conditions: time 4.0 day; in short: as §2
[21] = system: A549; assay: Anticancer activity against human A549 cells assessed as decrease in cell invasion at 500 nM for 4 days by crystal violet staining based matrigel assay; type: functional; conditions: time 4.0 day
In short: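 A549 cells were exposed to 500 nM for 0 or 4 days, then run in a Matrigel invasion assay through 8 μm porous polycarbonate membranes. Crystal violet-stained invaded cells on the underside were imaged by phase-contrast at 20X and quantified. Three independent experiments, mean ± S.E.M., one-way ANOVA.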

[22] = biological target: Protein arginine N-methyltransferase 5 (Homo sapiens) (UniProt O14744); assay: Inhibition of PRMT5 in human A549 cells assessed as decrease in histone […] methylation at 0.01 to 5 uM for 4 days by immunoblot analysis; type: cell-based; conditions: dose 0.01-5 µM, time 4.0 day; in short: as §3
[23] = biological target: Protein arginine N-methyltransferase 5 (Homo sapiens) (UniProt O14744); assay: Inhibition of PRMT5 in TGFbeta1-stimulated human A549 cells assessed as increase in vimentin protein expression at 500 nM for 4 days by immunoblot analysis; type: cell-based; conditions: time 4.0 day; in short: as §1

Chain of Protein arginine N-methyltransferase 5 (Homo sapiens) (O14744 whole entry): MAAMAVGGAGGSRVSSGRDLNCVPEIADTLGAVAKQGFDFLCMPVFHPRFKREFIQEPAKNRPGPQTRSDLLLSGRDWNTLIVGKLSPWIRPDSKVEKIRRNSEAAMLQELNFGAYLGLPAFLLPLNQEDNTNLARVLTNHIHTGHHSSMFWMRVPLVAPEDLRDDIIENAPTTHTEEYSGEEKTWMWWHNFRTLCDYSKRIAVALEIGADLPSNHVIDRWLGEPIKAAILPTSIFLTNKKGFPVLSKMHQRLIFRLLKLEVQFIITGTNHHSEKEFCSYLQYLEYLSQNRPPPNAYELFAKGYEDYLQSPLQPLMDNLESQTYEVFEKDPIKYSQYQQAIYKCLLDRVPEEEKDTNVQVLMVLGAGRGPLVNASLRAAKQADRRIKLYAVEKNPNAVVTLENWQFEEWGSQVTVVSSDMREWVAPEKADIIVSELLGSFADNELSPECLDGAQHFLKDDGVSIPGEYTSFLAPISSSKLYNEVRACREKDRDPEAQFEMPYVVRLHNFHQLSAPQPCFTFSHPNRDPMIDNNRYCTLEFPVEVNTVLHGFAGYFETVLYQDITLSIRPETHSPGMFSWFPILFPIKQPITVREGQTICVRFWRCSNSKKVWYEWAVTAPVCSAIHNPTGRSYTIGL

- inhibition [1]: Active
- inhibition [3]: inactive
- inhibition [5]: inactive
- inhibition [6]: Active
- inhibition [9]: Active
- inhibition [11]: Active
- inhibition [13]: Active
- inhibition [14]: Active
- inhibition [15]: Active
- inhibition [16]: Active
- inhibition [17]: Active
- inhibition [22]: Active
- inhibition [23]: Active
Structure (SMILES): O=C(NC[C@H](O)CN1CCc2ccccc2C1)c1ccnc(NC2CCC2)c1
- inhibition [2]: Active
- Activity [4]: Non-Toxic
- inhibition [7]: Active
- Activity [8]: Active
- inhibition [10]: Active
- inhibition [12]: Active
- inhibition [18]: Active
- inhibition [19]: Active
- inhibition [20]: Active
- inhibition [21]: Active
